GPR7 antag = GPR7 receptor antagonists, primary screen, cell-based, fluorescence, single concentration | Neuropeptides B/W receptor type 1 (Homo sapiens), P48145 | GPR7-expressing cells, fluorescence antagonist assay | inhibition, % at 4.4 µM | 1.1% of 290,000 active; in the data active = inhibition above about 16%, passing the limit was not always enough;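 also: cells stimulated with the agonist NPW; 0% = agonist with vehicle and 100% = vehicle without agonist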
Target sequence (P48145 whole entry, looked up): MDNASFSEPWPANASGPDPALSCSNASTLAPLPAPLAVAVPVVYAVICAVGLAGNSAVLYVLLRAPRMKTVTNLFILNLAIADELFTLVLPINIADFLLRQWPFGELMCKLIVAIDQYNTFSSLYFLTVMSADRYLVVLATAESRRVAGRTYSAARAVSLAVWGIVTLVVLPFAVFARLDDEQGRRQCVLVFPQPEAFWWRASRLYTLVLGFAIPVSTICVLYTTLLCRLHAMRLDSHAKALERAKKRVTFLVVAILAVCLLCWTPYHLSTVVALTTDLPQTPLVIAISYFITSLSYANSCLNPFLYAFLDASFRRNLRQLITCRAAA
TAAR1 agonist = human TAAR1 agonists, primary screen, Fluo-8 calcium fluorescence, CHO RD-HGA16 cells. 0.99% of 360,000 active. activation, % at 3 µM. vehicle wells 0%, saturating PEA agonist 100%;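 active = activation above the mean activation of all test compounds in the run plus 3 SD, cut at about 38% in these data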
Target sequence (Q96RJ0 whole entry, looked up): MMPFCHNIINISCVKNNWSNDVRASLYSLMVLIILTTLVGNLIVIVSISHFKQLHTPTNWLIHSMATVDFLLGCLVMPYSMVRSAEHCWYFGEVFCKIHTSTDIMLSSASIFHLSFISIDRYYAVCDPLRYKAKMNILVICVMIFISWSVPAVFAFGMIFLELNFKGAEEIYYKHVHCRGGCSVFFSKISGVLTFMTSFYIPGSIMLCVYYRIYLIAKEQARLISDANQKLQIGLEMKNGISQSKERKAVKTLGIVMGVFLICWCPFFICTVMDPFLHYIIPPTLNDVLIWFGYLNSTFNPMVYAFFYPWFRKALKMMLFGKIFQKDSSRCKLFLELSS
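System: CHO-derived RD-HGA16 cells with stable Gα16 and human TAAR1. Times: 17-24 h plating, Fluo-8 75 min 37 °C, 30 min RT. Measured by: calcium-sensitive Fluo-8 signal, excitation 470-495, emission 515-575 nm. Read-out basis: % activation relative to PEA EC100 response. Control set: DMSO and PEA EC100. Repeats: no replicates (n 1).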
CHO parental Ca = ATP-evoked calcium signal inhibitors, parental CHO, primary screen, counter-screen for OX1R antagonist project, cell-based, fluorescence, Fluo-8 calcium dye | parental CHO-K1, ATP-induced calcium, Fluo-8 fluorescence | inhibition, % at 5.6 µM | 0.63% of 330,000 active | AID 463079, 2010;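 active = inhibition above that plate's mean sample inhibition plus 3 SD, cut at about 26% in these data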;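 also: 0% = ATP-challenged DMSO wells and 100% = DMSO wells without ATP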
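Test system: untransfected parental CHO cell line. Compound: one dose, 5.6 µM nominal. Detection: intracellular calcium via Fluo-8 no-wash fluorescent dye. Measure: % inhibition. Benchmarks: ATP-challenged DMSO wells low, unchallenged DMSO wells high.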
OX1R antag-1 = OX1R (HCRTR1) antagonists, primary screen, fluorescence, CHO/OX1R cells, Fluo-8 calcium, orexin A; Fluo-8 calcium fluorescence; inhibition, % at 5 µM; AID 434989, 2010; Orexin/Hypocretin receptor type 1 (Homo sapiens), O43613; 0.43% of 330,000 active;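 active = inhibition above its plate's threshold, mean inhibition of all tested compounds on the plate plus 3 SD, cut at about 37% in these data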;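 also: 0% = orexin A challenge wells and 100% = SB-334867-A antagonist wells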
OX1R antag-2 = antagonists of human orexin 1 receptor (OX1R); 1.8% of 330,000 active; Orexin/Hypocretin receptor type 1 (Homo sapiens), O43613; AID 485270, 2010; OX1R-expressing cells, FRET antagonist read-out; inhibition, % at 6.6 µM; in the data active = inhibition mostly above about 38%, no sharp cut-off; inactive = mostly below about 40%;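 also: 0% = agonist challenge alone and 100% = reference antagonist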
TAAR1 antag = human TAAR1 antagonists, primary screen, Fluo-8 calcium fluorescence, CHO RD-HGA16 cells | Trace amine-associated receptor 1 (Homo sapiens), Q96RJ0 | antagonist | 1.5% of 360,000 active | inhibition, % at 3 µM;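 active = inhibition above a per-plate cutoff, the mean inhibition of test compounds on that plate plus 3 SD, cut at about 49% in these data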;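 also: 0% = DMSO plus EC80 beta-PEA response and 100% = DMSO alone without agonist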
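System: RD-HGA16 CHO cells with stable hTAAR1 and Gα16 | Probe or stimulus: EC80 β-phenethylamine stimulus | Dosing: 3 µM, single point | Times: Dye loading 75 min at 37 °C, then 30 min room temperature | Measured by: Fluo-8 calcium-sensitive fluorescence | Read-out basis: % inhibition of agonist calcium response | Replicates: n of 1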
Starred values were filed as active, the others as inactive; nt = no result shown. This is a sample that favours compounds with a hit; in the whole collection about 4.6% have one here.

SMILES | GPR7 antag | TAAR1 agonist | CHO parental Ca | OX1R antag-1 | OX1R antag-2 | TAAR1 antag
Cc1ccc(CONC(=O)c2cccc([N+](=O)[O-])c2)cc1 | nt | 0 | -9 | -5 | 7 | -1
COC(=O)[C@]12CCCCC=C1N(Cc1ccc3c(c1)OCO3)C(=O)[C@H](CC(=O)N1CCC(c3ccccc3)CC1)C2 | nt | 1 | nt | nt | nt | 56*
O=C(OCCOc1cccc(Cl)c1)c1cc(S(=O)(=O)N2CCCCC2)ccc1N1CCOCC1 | nt | 0 | 38* | 0 | -14 | 24
O=C(N[C@H](Cc1ccccc1)C(=O)NCC1CCCCC1)[C@H]1O[C@@H](n2ccc(=O)[nH]c2=O)[C@H](O)[C@@H]1O | nt | 0 | nt | nt | nt | -13
Cc1ccc(C(=O)CSc2cc(C)nc(SCC(=O)c3ccccc3)n2)cc1 | -5 | 12 | 44* | -11 | 29 | 54*
CC1CN(C(=O)c2ccc(S(=O)(=O)Nc3cccc(C(F)(F)F)c3)cc2)CC(C)O1 (stereo not given) | nt | 59* | 12 | 2 | 1 | 17
COc1ccc(NC(=O)c2ccccc2F)cc1Cl | 7 | -1 | -2 | -13 | 36 | 2
COc1ccc(Cn2c(SCc3cc(C)ccc3C)nc3cc(OC)c(OC)cc3c2=N)cc1 | -7 | 32 | 6 | -10 | 10 | -25
Nc1ncnc(Sc2ccccc2)c1[N+](=O)[O-] | -9 | 2 | -3 | -8 | 46* | 0
COc1cc(SC#N)ccc1N=Cc1c(C)[nH]n(-c2ccc(C)c(C)c2)c1=O | 0 | -1 | 96* | 96* | -3 | 87*
CCc1nc2ccc(C(=O)NCCN3CCNC3=O)cn2c1N(CC)CCOC | nt | 3 | nt | nt | nt | -13
C[C@H](CO)N1C[C@H](C)[C@@H](CN(C)Cc2ccc3c(c2)OCO3)Oc2cc(Br)ccc2S1(=O)=O | nt | 1 | nt | nt | nt | 50*
CC(C)Cc1ccc(C(C)CC2=CCC(CN(C)C)C2=O)cc1 (stereo not given) | nt | 3 | nt | nt | nt | 51*
CCCCNC(=O)C1(C)CCN1C(=O)c1cc(OC)ccc1Br (stereo not given) | nt | 0 | nt | nt | nt | -4
CCCNC(=O)C1CCC(CNS(=O)(=O)c2cccc3nsnc23)CC1 (stereo not given) | -17 | 6 | 0 | 8 | 34 | -7
Nc1cc2c(cc1[N+](=O)[O-])OCCO2 | -3 | 2 | -14 | -18 | 49* | 1
O=c1c2ccccc2ncn1-c1ccc([N+](=O)[O-])cc1[N+](=O)[O-] | 9 | 12 | 18 | -11 | 58* | -2
CCNS(=O)(=O)c1ccc(CCC(N)=O)cc1 | 19* | 7 | -7 | 0 | 8 | -6
Cc1ccccc1CN1[C@@H](C)[C@H](c2ccccc2)Oc2cccc(N3CCCC(C)C3)c2S1(=O)=O (stereo not given in full) | nt | 1 | nt | nt | nt | -21
Cc1ccc(C(=O)Nc2ccccc2C(=O)NC(Cc2ccccc2)C(=O)O)cc1 (stereo not given) | 9 | 2 | -11 | -5 | 7 | 7
C#CCN(Cc1cccc(F)c1)C(=O)c1nnc2c3ccccc3n(S(=O)(=O)c3ccc(C)cc3)c2n1 | nt | -1 | nt | nt | nt | 0
O=C(O)c1cccc(-c2ccc(/C=N/Nc3ccc([N+](=O)[O-])cc3)o2)c1 | 11 | 44* | 33* | 54* | 12 | 57*
CCCN(CC1CC1)C(=O)COC(=O)c1oc2c(F)cccc2c1C | nt | -3 | -16 | -13 | 8 | 5
COc1ccc(C(=O)/C=C/c2cccc(OCc3ccccc3)c2)cc1CSCC(=O)O | 16 | 3 | -14 | 7 | 21 | 15
COc1cccc(NC(=O)C2CCCN(S(=O)(=O)c3cccc4cccnc34)C2)c1 (stereo not given) | -4 | 5 | -8 | 15 | 55* | 20
SMILES | GPR7 antag | TAAR1 agonist | CHO parental Ca | OX1R antag-1 | OX1R antag-2 | TAAR1 antag
COc1ccc2c(c1O)C(=O)c1ccccc1C2=O | -14 | nt | -3 | -2 | 9 | nt
CCN(CC)S(=O)(=O)c1ccc(N=NC2=C(O)CCCC2=O)cc1 | -7 | 2 | -10 | -13 | 55* | 1
COC(=O)[C@]12C[C@H](CC(=O)N3CCCC3)C(=O)N(CCC3=CCCCC3)C1=C[C@H](C(C)(C)C)O[C@@H]2C | nt | -1 | nt | nt | nt | -40
O=C(NCC1CCCN1S(=O)(=O)c1cccs1)c1cccc(Cl)c1 (stereo not given) | nt | 3 | -23 | -12 | 53* | -15
O=C(COc1ccccc1C(=O)O)Nc1nc2ccc([N+](=O)[O-])cc2s1 | -13 | 8 | 42* | 37 | 59* | -7
CCOc1ccc(NC(=O)CN(C)C(=O)c2cn(-c3ccc(C)cc3)nc2-c2cccc(OC)c2)cc1OCC | nt | 9 | nt | nt | nt | 64*
COc1ccc(S(=O)(=O)N2CCCCCC2)cc1NC(=O)c1c2c(nc3ccccc13)CCN(Cc1ccccc1)C2 | -13 | 14 | -16 | -26 | 1 | 47
CCOC(=O)c1c(NC(=O)CSc2nnc(-c3c[nH]c4ccccc34)n2CCOC)sc2c1CCCCC2 | -17 | -1 | -9 | 13 | 45* | -25
N/C(=N\OC(=O)CCCCCN1C(=O)c2ccccc2C1=O)c1ccccc1 | 5 | -3 | -13 | -9 | 62* | 12
CCc1ccc(C(C)NC(=O)Cn2cnc3c(=O)n(C)c(=O)n(C)c32)cc1 (stereo not given) | -5 | 38* | -11 | -15 | 2 | 1
COC(=O)C1=C(C)N(Cc2ccc(C(F)(F)F)cc2)C(=NCc2ccc(C(F)(F)F)cc2)NC1c1cccc(C(F)(F)F)c1 (stereo not given) | nt | 13 | nt | nt | nt | -2
CCOCCCNC(=O)C(c1ccc(OC)cc1)N(Cc1cccs1)C(=O)c1ccccn1 (stereo not given) | -15 | 18 | -4 | -9 | 0 | 50*
Cc1ccc(NC(=O)CC2SC3=NCCN3C2=O)cc1 (stereo not given) | -9 | 2 | 33* | 14 | 8 | 8
CC(C)(C)[C@@H]1COC(=O)[C@H](Cc2ccc(F)cc2)CC/C=C\C[C@H](CC(=O)N(CCO)Cc2ccccc2)C(=O)N1 | nt | 36 | -3 | 11 | 30 | 56*
O=C(NC1CCCC1)[C@@H]1CCCN1C(=O)[C@@H](NS(=O)(=O)c1ccc(F)cc1F)C1CCCCC1 | nt | 6 | nt | nt | nt | -41

Screening results (PubChem)
